ChEMBL document CHEMBL4765336, “Discovery of coumarin derivatives as potent and selective cyclin-dependent kinase 9 (CDK9) inhibitors with high antitumour activity” (Eur J Med Chem, 2020)

Assays:
BXPC-3 = assay: Antiproliferative activity against human BxPC3 cells assessed as inhibition of cell growth incubated for 72 hrs by Celltiter-Glo luminescent assay; type: functional, cell-based; conditions: BXPC-3, 72 h
In short: (§1)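 Cells seeded in growth medium and held overnight at 37 °C; medium-only wells served as background. DMSO stocks were diluted in medium to 3× final and added; cells incubated 72 h at 37 °C, 5% CO2. Viability read by CellTiter-Glo luminescence after 60 min at room temperature. IC50 from curve fit, mean of duplicate.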

A549 = assay: Antiproliferative activity against human A549 cells assessed as inhibition of cell growth incubated for 72 hrs by Celltiter-Glo luminescent assay; type: functional, cell-based; conditions: A549, 72 h; in short: as §1
[1] = Metabolic stability in monkey liver microsomes assessed as intrinsic clearance at 1 uM incubated up to 60 mins in presence of NADPH by LC-MS/MS analysis; type: ADME, Macaca mulatta, Microsome; conditions: rhesus monkey, read-out: CLH
In short: (§2)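 Liver microsomes (0.5 mg/mL) incubated at 37 °C with compound at 1.0 μM final, 3 mM MgCl2 and 1 mM NADPH in 100 mM PBS pH 7.4. Samples taken at 0, 5, 15, 30, 60 min; remaining parent measured by LC-MS/MS. k = −slope, T1/2 = 0.693/k, CLint = k/microsomal protein concentration. Midazolam served as control.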

CDK9/cyclin T1 = CDK9/cyclin T1 (Homo sapiens, UniProt P50750); assay: Inhibition of CDK9/Cyclin T1 (unknown origin) preincubated for 20 mins followed by ATP addition and measured after 120 mins in presence of [33P-gamma] ATP by hotspot kinase assay; type: protein-complex assay
Chain of CDK9/cyclin T1 (O60563 whole entry): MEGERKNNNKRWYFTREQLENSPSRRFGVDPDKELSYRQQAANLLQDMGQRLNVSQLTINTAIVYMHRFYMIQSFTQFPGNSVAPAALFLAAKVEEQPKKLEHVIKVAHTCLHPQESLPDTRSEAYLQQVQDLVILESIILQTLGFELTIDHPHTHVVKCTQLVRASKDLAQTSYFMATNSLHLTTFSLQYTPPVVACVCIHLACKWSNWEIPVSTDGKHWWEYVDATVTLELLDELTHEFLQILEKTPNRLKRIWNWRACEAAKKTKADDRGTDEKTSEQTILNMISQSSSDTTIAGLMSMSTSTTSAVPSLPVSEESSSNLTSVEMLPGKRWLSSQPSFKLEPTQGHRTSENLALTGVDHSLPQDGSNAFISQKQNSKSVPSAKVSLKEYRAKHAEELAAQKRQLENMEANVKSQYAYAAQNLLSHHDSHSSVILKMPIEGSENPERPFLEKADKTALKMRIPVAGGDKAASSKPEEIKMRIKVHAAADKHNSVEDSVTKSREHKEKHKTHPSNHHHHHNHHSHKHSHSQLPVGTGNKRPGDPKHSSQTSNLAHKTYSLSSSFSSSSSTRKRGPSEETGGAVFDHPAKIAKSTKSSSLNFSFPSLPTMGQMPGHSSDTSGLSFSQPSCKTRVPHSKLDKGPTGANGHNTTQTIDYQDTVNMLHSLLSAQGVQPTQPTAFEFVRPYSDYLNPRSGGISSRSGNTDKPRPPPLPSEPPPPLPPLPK
Chain of CDK9/cyclin T1 (P50750 whole entry): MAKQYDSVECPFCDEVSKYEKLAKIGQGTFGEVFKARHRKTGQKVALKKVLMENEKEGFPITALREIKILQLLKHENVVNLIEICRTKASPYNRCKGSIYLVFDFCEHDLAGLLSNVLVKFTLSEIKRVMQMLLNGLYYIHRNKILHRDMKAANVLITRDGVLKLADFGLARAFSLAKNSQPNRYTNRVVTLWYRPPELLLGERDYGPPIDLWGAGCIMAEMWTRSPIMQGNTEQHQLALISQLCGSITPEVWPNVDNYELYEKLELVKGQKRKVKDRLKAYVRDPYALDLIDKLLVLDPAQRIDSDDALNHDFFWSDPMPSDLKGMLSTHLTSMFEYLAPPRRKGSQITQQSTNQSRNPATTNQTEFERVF

MOLM-13 = assay: Antiproliferative activity against human MOLM-13 cells assessed as inhibition of cell growth incubated for 72 hrs by Celltiter-Glo luminescent assay; type: functional, cell-based; conditions: MOLM-13, 72 h; in short: as §1
[2] = Metabolic stability in rat liver microsomes assessed as half life at 1 uM incubated up to 60 mins in presence of NADPH by LC-MS/MS analysis; type: ADME, Microsome; in short: as §2
HepG2 = assay: Antiproliferative activity against human HepG2 cells assessed as inhibition of cell growth incubated for 72 hrs by Celltiter-Glo luminescent assay; type: functional, cell-based; conditions: HepG2, 72 h; in short: as §1
PANC-1 = assay: Antiproliferative activity against human PANC-1 cells assessed as inhibition of cell growth incubated for 72 hrs by Celltiter-Glo luminescent assay; type: functional, cell-based; conditions: PANC-1, 72 h; in short: as §1
NCI-N87 = assay: Antiproliferative activity against human NCI-N87 cells assessed as inhibition of cell growth incubated for 72 hrs by Celltiter-Glo luminescent assay; type: functional, cell-based; conditions: NCI-N87, 72 h; in short: as §1
[3] = Metabolic stability in rat liver microsomes assessed as intrinsic clearance at 1 uM incubated up to 60 mins in presence of NADPH by LC-MS/MS analysis; type: ADME, Microsome; conditions: read-out: CLH; in short: as §2
HCT-116 = assay: Antiproliferative activity against human HCT-116 cells assessed as inhibition of cell growth incubated for 72 hrs by Celltiter-Glo luminescent assay; type: functional, cell-based; conditions: HCT-116, 72 h; in short: as §1
A-375 = assay: Antiproliferative activity against human A-375 cells assessed as inhibition of cell growth incubated for 72 hrs by Celltiter-Glo luminescent assay; type: functional, cell-based; conditions: A-375, 72 h; in short: as §1
[4] = Metabolic stability in monkey liver microsomes assessed as half life at 1 uM incubated up to 60 mins in presence of NADPH by LC-MS/MS analysis; type: ADME, Macaca mulatta, Microsome; conditions: rhesus monkey; in short: as §2
[5] = Metabolic stability in human liver microsomes assessed as half life at 1 uM incubated up to 60 mins in presence of NADPH by LC-MS/MS analysis; type: ADME, Microsome; in short: as §2
[6] = Metabolic stability in dog liver microsomes assessed as intrinsic clearance at 1 uM incubated up to 60 mins in presence of NADPH by LC-MS/MS analysis; type: ADME, Canis lupus familiaris, Microsome; conditions: read-out: CLH; in short: as §2
[7] = Metabolic stability in human liver microsomes assessed as intrinsic clearance at 1 uM incubated up to 60 mins in presence of NADPH by LC-MS/MS analysis; type: ADME, Microsome; conditions: read-out: CLH; in short: as §2
CDK2/Cyclin A2 = CDK2/Cyclin A2 (Homo sapiens, UniProt P24941); assay: Inhibition of CDK2/Cyclin A (unknown origin) preincubated for 20 mins followed by ATP addition and measured after 120 mins in presence of [33P-gamma] ATP by hotspot kinase assay; type: protein-complex assay
In short: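 Radiometric filter-binding assay: kinase and substrate in 20 mM Hepes pH 7.5, 10 mM MgCl2, 1 mM EGTA, 0.02% Brij35, 0.02 mg/mL BSA, 0.1 mM Na3VO4, 2 mM DTT, 1% DMSO. Compound (top 1/10/27 μM, 3-fold serial dilutions) preincubated 20 min at 25 °C. ATP plus [γ-33P]ATP added to 10 μM final, reacted 120 min at 25 °C. IC50 from curve fit, duplicate mean.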

MDA-MB-231 = assay: Antiproliferative activity against human MDA-MB-231 cells assessed as inhibition of cell growth incubated for 72 hrs by Celltiter-Glo luminescent assay; type: functional, cell-based; conditions: MDA-MB-231, 72 h; in short: as §1
MV4-11 = assay: Antiproliferative activity against human MV4-11 cells assessed as inhibition of cell growth incubated for 72 hrs by Celltiter-Glo luminescent assay; type: functional, cell-based; conditions: MV4-11, 72 h; in short: as §1
SW-620 = assay: Antiproliferative activity against human SW-620 cells assessed as inhibition of cell growth incubated for 72 hrs by Celltiter-Glo luminescent assay; type: functional, cell-based; conditions: SW-620, 72 h; in short: as §1
MIA PaCa-2 = assay: Antiproliferative activity against human MIA PaCa-2 cells assessed as inhibition of cell growth incubated for 72 hrs by Celltiter-Glo luminescent assay; type: functional, cell-based; conditions: MIA PaCa-2, 72 h; in short: as §1
[8] = Metabolic stability in dog liver microsomes assessed as half life at 1 uM incubated up to 60 mins in presence of NADPH by LC-MS/MS analysis; type: ADME, Canis lupus familiaris, Microsome; in short: as §2
NCI-H460 = assay: Antiproliferative activity against human NCI-H460 cells assessed as inhibition of cell growth incubated for 72 hrs by Celltiter-Glo luminescent assay; type: functional, cell-based; conditions: NCI-H460, 72 h; in short: as §1

IC50 (BXPC-3): 0.91 µM | IC50 (A549): 2.36 µM | microsomal CLint at 1 µM [1]: 62.5 µL/min/mg | IC50 (CDK9/cyclin T1): 0.0088 µM | IC50 (MOLM-13): 0.26 µM | half-life at 1 µM [2]: 9.61 min | IC50 (HepG2): 0.56 µM | IC50 (PANC-1): 1.88 µM | microsomal CLint at 1 µM [3]: 144 µL/min/mg | IC50 (HCT-116): 0.66 µM | IC50 (A-375): 0.96 µM | half-life at 1 µM [4]: 22.2 min | half-life at 1 µM [5]: 33.5 min | microsomal CLint at 1 µM [6]: 98.3 µL/min/mg | microsomal CLint at 1 µM [7]: 41.4 µL/min/mg | IC50 (CDK2/Cyclin A2): 1.33 µM | IC50 (MDA-MB-231): 1.58 µM | IC50 (MV4-11): 0.25 µM | IC50 (SW-620): 2.7 µM | IC50 (MIA PaCa-2): 1.6 µM | half-life at 1 µM [8]: 14.1 min | IC50 (NCI-H460): 2.15 µM
SMILES: COc1cc(F)ccc1-c1ccnc(Nc2ccc3c(N4CCOCC4)c(C(C)=O)c(=O)oc3c2)n1
IC50 (NCI-N87): 3.58 µM
